Source: PubChem (Sanford-Burnham Center for Chemical Genomics)
Shown are actives, neighbours in structure and some others; about 1.7% of the full set was active somewhere.
STEP block: blocks human striatal-enriched tyrosine phosphatase; recombinant STEP, OMFP fluorogenic substrate, fluorescence; inhibition, % at 20 µM; actives 0.25% (n = 360,000); AID 588621;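 active means inhibition at 20 µM, scaled per plate between control wells, above about 37%, limit read from the data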;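 further: 0% = DMSO with enzyme and substrate and 100% = substrate only without enzyme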
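Measure: Control-normalized % inhibition with plate pattern correction | Test system: STEP phosphatase, cell-free reaction | Medium: pH 6.0 Bis-Tris with DTT and Tween 20 | Technique: Fluorescence, 480/540 nm | Times: Reaction 20 min, ambient temperature | Doses: Single compound dose of 20 µM, 1% DMSO final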
DNMT1 inh: inhibitors of human DNMT1; AID 588458; actives 0.83% (n = 360,000); inhibition (reported as % activation of signal), % at 10 µM; P26358; DNMT1 molecular beacon, Hinp1I cleavage, fluorescence; in the data active means inhibition above about 50%
SUMO1 PPI mod: alters human SUMO1 binding to SIM partners; SUMO1 binding to a labelled peptide, TR-FRET, 1 h; inhibition, % at 20 µM; actives 0.33% (n = 360,000); in the data active means inhibition above about 37%
Target sequence (P63165 whole entry, looked up): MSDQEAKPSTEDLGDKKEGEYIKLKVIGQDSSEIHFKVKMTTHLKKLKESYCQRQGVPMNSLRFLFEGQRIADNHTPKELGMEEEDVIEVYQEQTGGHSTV
Scp1 inh: inhibitors of human Scp-1 phosphatase. Q9GZU7. actives 0.88% (n = 340,000). inhibition, % at 20 µM. Recombinant Scp1, phosphopeptide, malachite green phosphate absorbance;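 active means inhibition above about 50% at 20 µM, limit read from the data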;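 further: plate controls were DMSO wells with enzyme for no effect and wells lacking enzyme for full effect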
Target sequence (Q9GZU7 76-261 limits assumed): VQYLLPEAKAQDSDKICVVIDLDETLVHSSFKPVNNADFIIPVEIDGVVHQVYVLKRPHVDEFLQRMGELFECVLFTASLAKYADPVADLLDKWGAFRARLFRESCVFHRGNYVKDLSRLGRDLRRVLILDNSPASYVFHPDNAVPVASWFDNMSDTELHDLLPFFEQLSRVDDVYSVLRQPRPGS
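Test system – truncated SCP-1 phosphatase (76-261aa) · Reagent – Phosphorylated 17-residue peptide substrate · Incubation – 45 min room-temperature reaction, 5 min colour, 30 min stabiliser · Detection – colorimetric phosphate reagent with accelerator and stabiliser, absorbance at 630 nm · Measure – % inhibition at 20 µM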
LMPTP block: LMPTP (human) inhibition; inhibition, % at 20 µM; recombinant LMPTP-A, OMFP fluorogenic substrate, fluorescence intensity; P24666; actives 0.22% (n = 360,000);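 active means compounds that cut the enzyme signal by at least half of the control window in the single-dose screen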;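 further: plate controls were DMSO wells with enzyme plus substrate for no effect and substrate without enzyme for full effect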
Target sequence (P24666 whole entry, looked up): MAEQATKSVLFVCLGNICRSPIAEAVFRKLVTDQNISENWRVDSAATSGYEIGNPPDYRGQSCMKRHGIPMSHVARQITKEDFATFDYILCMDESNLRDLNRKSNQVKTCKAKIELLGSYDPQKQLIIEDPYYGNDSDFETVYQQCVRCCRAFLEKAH
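Buffer or medium: Bis-Tris pH 6.0, DTT, detergent; Assay system: LMPTP-A enzyme; Quantity: 0.625 nM enzyme; Detection: endpoint fluorescence intensity; Times: 50 min dark incubation at room temperature; Controls: substrate-only low control, DMSO enzyme-plus-substrate high control; Doses: single 20 µM dose; Read-out: percent inhibition versus substrate-only and uninhibited controls; Reagent: 400 µM OMFP.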
* = called active by the depositor; . = not tested or not shown.

SMILES | STEP block | DNMT1 inh | SUMO1 PPI mod | Scp1 inh | LMPTP block
O=C(O)c1cccc2c1C(=O)c1cc([N+](=O)[O-])cc([N+](=O)[O-])c1-2 | -2 | 11 | 0 | . | 1
O=C(OCC(=O)N1CCCC1=O)c1ccc(Cl)cc1[N+](=O)[O-] | 1 | 0 | -28 | -3 | 0
COc1cc(NC(=O)Cn2cnc(S(=O)(=O)N3CCOCC3)c2)cc(OC)c1OC | 0 | 2 | 4 | -2 | -2
CCCCn1c(=O)[nH]c2nc3cc(N)ccc3nc2c1=O | -77 | 54* | -20 | -5 | -3
O=C(c1ccc(F)cc1)C1CCN(C(=O)c2c(F)cccc2F)CC1 | 2 | -1 | 0 | -3 | -2
COc1ccc(/C=C(\C#N)C(=O)NCc2ccccc2)cc1O | -2 | 1 | -26 | 2 | 0
c1ccc(CNc2c3ccccc3nc3ccccc23)cc1 | 2 | 67* | -22 | -11 | 61*
O=S(=O)(O)c1cc(O)c(N=Nc2ccc(O)cc2O)c2ccccc12 | 10 | 55* | 44* | 61* | 50
NC(=S)NN=Cc1nccc2ccccc12 | 0 | -3 | -25 | 23 | 0
CCC[n+]1c(C)sc2c3c(ccc21)CCCC3 | 2 | 33 | 3 | 98* | 5
Cc1ccc(S(=O)(=O)Cc2ccc(C(=O)N3CCCCCC3)o2)cc1 | 5 | 7 | 6 | 18 | -1
COc1ccc(C(O)c2nc(-c3cccc(F)c3)cs2)cc1 (stereo unspecified) | 0 | 3 | 0 | . | -1
COc1ccc(/C=C2\SC(=S)N(CCC(=O)Nc3ccc(C(=O)O)cc3)C2=O)cc1OC | 85* | 31 | 14 | 95* | 44
CC1=C(C(=O)N(C)C)CC(CC(=O)NC2CCCC2)C(=O)N1CCC1=CCCCC1 (stereo unspecified) | 2 | 2 | 7 | . | -2
COC(=O)c1ccc2c(c1)C(C)(C)C(/C=C/c1ccc(O)cc1)=[N+]2C | -6 | -19 | -10 | 99* | 7
Cc1ccccc1CN1C(=O)C(C)Sc2ccc(-c3ccco3)cc21 (stereo unspecified) | 2 | 58* | 6 | . | 1
O=C(O)CCCCCN1C(=O)/C(=C\c2ccc(-c3ccc(Cl)cc3)o2)SC1=S | 7 | 14 | 70* | 89* | 79*
Cc1ccnc2nc(C(=O)OCC(=O)c3ccc(NC(=O)CC(C)C)cc3)nn12 | 1 | -8 | 0 | 27 | 2
Cc1ccc(C(=O)N[C@H](C(=O)Nc2sccc2C(N)=O)C(C)C)cc1 | -1 | -1 | 0 | -5 | -1
Cc1cc(C)c(C#N)c(SCC(=O)Nc2nonc2N)n1 | 0 | 0 | 46* | -3 | 3
COCC(=O)N/N=C/c1ccc(Sc2nc3ccccc3s2)o1 | -2 | 5 | -27 | -7 | -1
O=C(O)c1cccc2cccc(-c3c4ccc(=O)c(O)c-4oc4c(O)c(O)ccc34)c12 | 99* | 70* | 119* | 104* | 95*
COc1ccc(/C=N/Nc2cc(C)nc3ccc(OC)cc23)c(OC)c1 | 6 | 51* | 87* | -7 | 29
O=C(/C=C/c1ccco1)NC(=S)Nc1ccc(C(=O)O)cc1 | 28 | 91* | 26 | 52* | 0
CC(C)OCP(=O)(c1ccccc1)c1ccccc1 | -1 | 4 | 51* | -4 | -1
SMILES | STEP block | DNMT1 inh | SUMO1 PPI mod | Scp1 inh | LMPTP block
Cc1ccc(O)c(-c2cc(C(=O)Nc3ccc(S(=O)(=O)N4CC(C)OC(C)C4)cc3)[nH]n2)c1 (stereo unspecified) | -4 | -12 | 4 | -7 | 3
CCc1nc2c(OCc3ccc(Cl)cc3Cl)cccn2c1N(C)C(=O)c1ccccc1F | 6 | -3 | 1 | . | 13
Nc1ccc(OCCCc2c(N)nc(N)nc2N)cc1 | 3 | 29 | 31 | -11 | 87*
O=C(Oc1ccc([N+](=O)[O-])cc1)C1CC(=O)N(c2ccc3c(c2)OCCO3)C1 (stereo unspecified) | -1 | 23 | -2 | 69* | 4
CN1CCC(N2CCN(C3CN(Cc4cn(Cc5cccc(C(F)(F)F)c5)nn4)S(=O)(=O)C3)CC2)CC1 (stereo unspecified) | . | . | -24 | . | -6
Oc1ccc(CCNc2c3ccccc3nc3ccccc23)cc1O | 2 | 79* | -14 | -10 | 47*
Cc1ccccc1-c1cc2nc(C)c(Cl)c(=O)n2[nH]1 | -4 | 0 | 25 | -10 | 0
O=C(O)/C(=C/c1ccc(Cl)c([N+](=O)[O-])c1)c1ccc(S(=O)(=O)N2CCCCC2)s1 | 3 | 0 | 1 | 16 | 0
CN(CC(=O)Nc1ccccc1Cl)C(=O)COC(=O)c1cccs1 | -2 | 3 | -1 | 7 | -1
O=c1cc2oc3cc(O)c(O)cc3c(-c3ccccc3O)c-2cc1O | 2 | 110* | 6 | 31 | 67*
Cc1cc2cc(CNS(=O)(=O)c3ccccc3)ccc2n1C | 1 | 26 | -26 | -6 | 32
N#Cc1ccccc1OCC(=O)NC1CCCCCC1 | -3 | -4 | 0 | . | 0
CCN=C(N/N=C/c1ccc([N+](=O)[O-])cc1)SC | -2 | 4 | -22 | 104* | -2
CCn1cc(C(=O)O)c(=O)c2cc(F)c(N3CCN(S(=O)(=O)c4ccc5c(c4)OCCO5)CC3)cc21 | 0 | -1 | 5 | 1 | 62*
CN1N=C(N)c2cn(C3OC(COP(=O)(O)O)C(O)C3O)c3ncnc1c23 (stereo unspecified) | 0 | 2 | -4 | 2 | -2
COc1ccc(-c2csc(NC(=S)NC(=O)c3cccs3)n2)cc1OC | 2 | -27 | 44* | -8 | 4
Cc1ccc(C2=NOC(=O)/C2=C\C=C\c2ccccc2)cc1 | -2 | 28 | 41* | -10 | 2
CCOC(=O)Nc1sc(C)nc1-c1ccccc1 | 3 | 2 | -2 | 0 | -2
COCCCNC(=O)C[C@H]1C[C@H](C(=O)N(C(C)C)C(C)C)[C@@]2(C)c3[nH]c4cc(CCC(=O)N(C)C)ccc4c3CCN2C1=O | -2 | 7 | 0 | 4 | -2
COc1ccc(CC(=O)Nc2sccc2C#N)cc1S(=O)(=O)N1CCOCC1 | 2 | 0 | 15 | 0 | 1
CSc1ccc(/C=N/Nc2cccc(C(=O)O)c2)cc1 | 60* | 105* | 70* | 81* | 14
O=C(CCNC(=O)C1CCN(S(=O)(=O)c2ccc(F)cc2)CC1)NCc1cccc(Cl)c1 | -1 | 1 | -4 | 25 | -1
CCn1cc(C(=O)O)c(=O)c2cc(F)c(N3CCN(C(=O)Nc4ccccc4)CC3)cc21 | -1 | -2 | 10 | -10 | 51*
COc1ccc(Nc2nc(N)nc(CSC(=S)N3CCN(C)CC3)n2)cc1 | 1 | 1 | 50* | -6 | -1
CCN(CC(=O)Nc1c(F)cccc1F)C(=O)/C=C/c1ccc2ccccc2n1 | 42* | 102* | 77* | 86* | 71*
Cc1ccc(-c2nc(NCCN3CCOCC3)c3ccccc3n2)cc1 | -2 | 0 | 3 | -8 | 50*
